Experimental data from different studies.
Protocols differ between the studies behind these lines.
Target: Glycogen synthase kinase-3 alpha (GSK3A, Homo sapiens, UniProt P49840)

Structure (SMILES) | read-out | mode | method | tested at | endpoint | result
CCCS(=O)(=O)Nc1ccc(F)c(C(=O)c2c[nH]c3ncc(-c4ccc(Cl)cc4)cc23)c1F | enzyme activity | inhibitor | – | 1 µM | inhibition | < 10%
Cc1ccc(Nc2nccc(N(C)c3ccc4c(C)n(C)nc4c3)n2)cc1S(N)(=O)=O | enzyme activity | inhibitor | – | 10 µM | inhibition | 48%
O=C(NCc1ncc(C(F)(F)F)cc1Cl)c1ccc2c(c1)C1(CCS(=O)(=O)CC1)[C@@H](C1CC1)N2S(=O)(=O)c1ccc(F)cc1 | cell-free assay | – | competition with immobilised ligand | 1 µM | remaining binding | 100%
Cn1cnc(Br)c1C1=CN(c2ncnc3[nH]cnc23)CCS1 | enzyme activity | inhibitor | radiometric | 2 µM | inhibition | 84.1%
O=S(=O)(Nc1cc(Sc2ncn[nH]2)c(O)c2ccccc12)c1ccc(-c2ccccc2)cc1 | enzyme activity | inhibitor | – | 1 µM | remaining activity | ≥ 75%
CCCCNc1ncc2c(-c3ccc(F)cc3)nn(C[C@H]3CC[C@H](N)CC3)c2n1 | target engagement in cells | inhibitor | chemoproteomics | 20 mM | inhibition | 6%
CNC(=O)Nc1ccc2c(c1)CC[C@@]21OC(=O)N(CC(=O)N(Cc2ccc(F)cc2)[C@@H](C)C(F)(F)F)C1=O | cell-free assay | – | competition with immobilised ligand | 1 µM | remaining binding | 99%
Cc1ccc(C(=O)NCc2ccsc2)cc1C#Cc1cn(C(C)C)c2ncnc(N)c12 | enzyme activity | inhibitor | – | 1 µM | activity vs control | 91%
CC/C(=N\NC(=O)NCc1cccc(O)c1)c1ccc(O)c(C)c1O | enzyme activity | inhibitor | – | 0.1 µM | inhibition | 2.8%
O=C(O)[C@@H]1[C@@H](Cn2nnc3ccccc3c2=O)CC[C@H]1C(=O)c1ccc(OCCC2CCOCC2)cc1 | cell-free assay | – | competition with immobilised ligand | 1 µM | remaining binding | 93%
Nc1ncnc2occ(-c3ccc(NC(=O)Nc4cc(C(F)(F)F)ccc4F)cc3)c12 | enzyme activity | inhibitor | – | 20 µM | remaining activity | 17%
CO[C@@H](C)c1c(Nc2ccc([C@@H](N(C)C(=O)C3CCS(=O)(=O)CC3)C(F)(F)F)cc2)cnc2cc(Cl)nn12 | cell-free assay | – | competition with immobilised ligand | 1 µM | remaining binding | 94%
Cc1cnc(NC2CCOCC2)nc1-n1cnc(C(=O)NC(CN)c2cc(F)cc(Cl)c2)c1 (stereo not shown) | enzyme activity | inhibitor | radiometric | 1 µM | remaining activity | 8%
O=C1Cc2c([nH]c3ccc([N+](=O)[O-])cc23)-c2ccccc2N1 | cell-free assay | – | – | 0.5 µM | remaining signal | 0.971%
CN1CC(Oc2cnc(C#N)cc2-c2ccn3nc(NC(=O)C4CC4)cc3c2)C1 | enzyme activity | inhibitor | – | 1 µM | inhibition | -14%
O=C(Nc1cnn(-c2csc(C(=O)NC3COC3)c2)c1)Nc1ccccc1Cl | enzyme activity | inhibitor | – | 5 µM | remaining activity | 97.4%
O=C(N[C@H]1CCCCC/C=C\C2C[C@@]2(C(=O)O)NC(=O)[C@@H]2C[C@@H](Oc3ccncc3)CN2C1=O)OC1CCCC1 (stereo partly shown) | cell-free assay | – | competition with immobilised ligand | 1 µM | remaining binding | 100%
Cc1ccc(NC(=O)c2ccc(CN3CCN(C)CC3)cc2)cc1Nc1nccc(-c2cccnc2)n1 | enzyme activity | inhibitor | – | 0.5 µM | activity vs control | 100%
Cc1c(NC(=O)c2cc(C(N)=O)nc3cc(F)ccc23)c(C(F)(F)F)nn1Cc1ccc(C(C)(C)C)cc1 | cell-free assay | – | competition with immobilised ligand | 1 µM | remaining binding | 98%
COc1cc(Cl)c(C(=O)N[C@@H](CN[C@H]2CC[C@@H](N)CC2)Cc2ccc(C#N)cc2)cc1-c1ccc(CN[C@H](C)c2ccc(C)cc2)o1 | enzyme activity | inhibitor | – | 1 µM | remaining activity | 106%
CCN(CC)CCNC(=O)c1c(C)[nH]c(/C=C2\C(=O)Nc3ccc(F)cc32)c1C | enzyme activity | inhibitor | – | 0.3 µM | inhibition | 2%
CC(C)(C)c1nc2c(s1)c1nc(N)ncc1c1ccc(NS(=O)(=O)c3c(F)cccc3F)c(F)c12 | enzyme activity | inhibitor | radiometric | 1 µM | remaining activity | 88%
COc1cc2ncnc(Nc3ccc(F)c(Cl)c3)c2cc1OCCCN1CCOCC1 | cell-free assay | – | – | 0.5 µM | remaining signal | 99.7%
O=C(N1CCS(=O)(=O)CC1)N1C[C@H](c2ccc(OC(F)(F)F)cc2)C[C@H](c2nc(C3CC3)no2)C1 | cell-free assay | – | competition with immobilised ligand | 1 µM | remaining binding | 100%
Nc1nc(Nc2ccc(S(N)(=O)=O)cc2)sc1C(=O)c1ccccc1[N+](=O)[O-] | enzyme activity | inhibitor | – | 0.1 µM | inhibition | 73 to 75%
COc1cccc2c(NCc3ccccc3)nc(-n3c(N)nc4ccccc43)nc12 | target engagement in cells | inhibitor | chemoproteomics | 20 mM | inhibition | 2%
CS(=O)(=O)N1CCCC(NC(=O)[C@H](CCC2CCCCC2)NC(=O)c2ccc(CNc3ncnc4c3nnn4-c3ccccc3)cc2)C1 (stereo partly shown) | cell-free assay | – | competition with immobilised ligand | 0.1 µM | remaining binding | 100%
COc1cc2ncnc(Nc3ccc(Oc4ccccc4)c(C)c3C)c2cc1OC | enzyme activity | inhibitor | – | 1 µM | inhibition | 2%
